Laboratory results reported in ChEMBL document CHEMBL2062469, “1-(2-Mercaptobenzenesulfonyl)-3-hydroxyguanidines--novel potent antiproliferatives, synthesis and in vitro biological activity” (2012).
One block for each molecule: values may come before it.

How the values were obtained:
Format in all cases: functional
[1] = test system: CCRF-CEM; test: Cytostatic activity against human CCRF-CEM cells
How it was run: (§1)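 NCI-60 human tumor cell line screen run by the US National Cancer Institute under the NIH Developmental Therapeutics Program protocol. A single-dose prescreen at 10 µM came first. Selected compounds then went into the 5-dose assay. Cytostatic activity is reported as GI50 (µM).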

[2] = test system: K562; test: Cytostatic activity against human K562 cells; how it was run: as §1
[3] = test system: MOLT-4; test: Cytostatic activity against human MOLT4 cells; how it was run: as §1
[4] = Cytostatic activity against human […] cells; how it was run: as §1
[5] = test system: SR; test: Cytostatic activity against human SR cells
How it was run: (§2)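 Human tumour cell lines from the NCI-60 panel, tested at the US National Cancer Institute under the NIH Developmental Therapeutics Program protocol. A single-dose prescreen at 10 µM came first. Selected compounds then went to a 5-dose assay, which gave GI50 and TGI values in µM.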

[6] = test system: EKVX; test: Cytostatic activity against human EKVX cells; how it was run: as §1
[7] = test system: HOP-62; test: Cytostatic activity against human HOP62 cells; how it was run: as §1
[8] = test system: HOP-92; test: Cytostatic activity against human HOP92 cells; how it was run: as §1
[9] = test system: NCI-H226; test: Cytostatic activity against human NCI-H226 cells; how it was run: as §1
[10] = test system: NCI-H23; test: Cytostatic activity against human NCI-H23 cells; how it was run: as §1
[11] = test system: NCI-H322M; test: Cytostatic activity against human NCI-H322M cells; how it was run: as §1
[12] = test system: NCI-H460; test: Cytostatic activity against human NCI-H460 cells; how it was run: as §1
[13] = test system: NCI-H522; test: Cytostatic activity against human NCI-H522 cells; how it was run: as §1
[14] = test system: COLO 205; test: Cytostatic activity against human COLO205 cells; how it was run: as §1
[15] = test system: HCC 2998; test: Cytostatic activity against human HCC2998 cells; how it was run: as §1
[16] = test system: HCT-116; test: Cytostatic activity against human HCT116 cells; how it was run: as §1
[17] = test system: HCT-15; test: Cytostatic activity against human HCT15 cells; how it was run: as §1
[18] = test system: HT-29; test: Cytostatic activity against human HT-29 cells; how it was run: as §1
[19] = test system: KM12; test: Cytostatic activity against human KM12 cells; how it was run: as §1
[20] = test system: SW-620; test: Cytostatic activity against human SW620 cells; how it was run: as §2
[21] = test system: SF-268; test: Cytostatic activity against human SF268 cells; how it was run: as §1
[22] = test system: SF-295; test: Cytostatic activity against human SF295 cells; how it was run: as §1
[23] = test system: SF-539; test: Cytostatic activity against human SF539 cells; how it was run: as §1
[24] = test system: SNB-19; test: Cytostatic activity against human SNB19 cells; how it was run: as §1
[25] = test system: SNB-75; test: Cytostatic activity against human SNB75 cells; how it was run: as §2
[26] = test system: U-251; test: Cytostatic activity against human U251 cells; how it was run: as §2
[27] = test system: LOX IMVI; test: Cytostatic activity against human LOXIMVI cells; how it was run: as §1
[28] = test system: Malme-3M; test: Cytostatic activity against human MALME-3M cells; how it was run: as §1
[29] = test system: M14; test: Cytostatic activity against human M14 cells; how it was run: as §1
[30] = test system: MDA-MB-435; test: Cytostatic activity against human MDA-MB-435 cells; how it was run: as §1
[31] = test system: SK-MEL-2; test: Cytostatic activity against human SK-MEL-2 cells; how it was run: as §1
[32] = test system: SK-MEL-28; test: Cytostatic activity against human SK-MEL-28 cells; how it was run: as §1
[33] = test system: SK-MEL-5; test: Cytostatic activity against human SK-MEL-5 cells; how it was run: as §1
[34] = test system: UACC-257; test: Cytostatic activity against human UACC257 cells; how it was run: as §2
[35] = test system: UACC-62; test: Cytostatic activity against human UACC62 cells; how it was run: as §2
[36] = test system: IGROV-1; test: Cytostatic activity against human IGROV1 cells; how it was run: as §1
[37] = test system: OVCAR-3; test: Cytostatic activity against human OVCAR3 cells; how it was run: as §1
[38] = test system: OVCAR-4; test: Cytostatic activity against human OVCAR4 cells; how it was run: as §1
[39] = test system: OVCAR-5; test: Cytostatic activity against human OVCAR5 cells; how it was run: as §1
[40] = test system: OVCAR-8; test: Cytostatic activity against human OVCAR8 cells; how it was run: as §1
[41] = test system: NCI/ADR-RES; test: Cytostatic activity against human NCI-ADR-RES cells; how it was run: as §1
[42] = test system: SK-OV-3; test: Cytostatic activity against human SKOV3 cells; how it was run: as §1
[43] = test system: 786-0; test: Cytostatic activity against human 786-0 cells; how it was run: as §1
[44] = test system: A498; test: Cytostatic activity against human A498 cells; how it was run: as §1
[45] = test system: ACHN; test: Cytostatic activity against human ACHN cells; how it was run: as §1
[46] = test system: CAKI-1; test: Cytostatic activity against human Caki1 cells; how it was run: as §1
[47] = test system: RXF 393; test: Cytostatic activity against human RXF393 cells; how it was run: as §1
[48] = test system: SN12C; test: Cytostatic activity against human SN12C cells; how it was run: as §1
[49] = test system: UO-31; test: Cytostatic activity against human UO31 cells; how it was run: as §2
[50] = test system: PC-3; test: Cytostatic activity against human PC3 cells; how it was run: as §1
[51] = test system: DU-145; test: Cytostatic activity against human DU145 cells; how it was run: as §1
[52] = test system: MCF7; test: Cytostatic activity against human MCF7 cells; how it was run: as §1
[53] = test system: MDA-MB-231; test: Cytostatic activity against human MDA-MB-231/ATCC cells; how it was run: as §1
[54] = test system: Hs-578T; test: Cytostatic activity against human Hs 578T cells; how it was run: as §1
[55] = test system: BT-549; test: Cytostatic activity against human BT549 cells; how it was run: as §1
[56] = test system: T47D; test: Cytostatic activity against human T47D cells; how it was run: as §2
[57] = test system: MDA-MB-468; test: Cytostatic activity against human MDA-MB-468 cells; how it was run: as §1

SMILES: N=C(NO)NS(=O)(=O)c1cc(-c2nnc(-c3ccccc3)s2)c(Cl)cc1SCc1ccc2c(c1)OCO2
GI50 [1]: 1040 nM | TGI [1]: 3660 nM | GI50 [2]: 1530 nM | TGI [2]: 3940 nM | GI50 [3]: 1140 nM | TGI [3]: 3080 nM | GI50 [4]: 1760 nM | TGI [4]: 4520 nM | GI50 [5]: 880 nM | TGI [5]: 4100 nM | GI50 [6]: 1650 nM | TGI [6]: 2990 nM | GI50 [7]: 1930 nM | TGI [7]: 3710 nM | GI50 [8]: 1820 nM | TGI [8]: 5100 nM | GI50 [9]: 2010 nM | TGI [9]: 4020 nM | GI50 [10]: 1770 nM | TGI [10]: 3850 nM | GI50 [11]: 1580 nM | TGI [11]: 4280 nM | GI50 [12]: 1790 nM | TGI [12]: 3560 nM | GI50 [13]: 240 nM | TGI [13]: 800 nM | GI50 [14]: 1750 nM | TGI [14]: 3280 nM | GI50 [15]: 1850 nM | TGI [15]: 3590 nM | GI50 [16]: 1520 nM | TGI [16]: 3310 nM | GI50 [17]: 2020 nM | TGI [17]: 4340 nM | GI50 [18]: 1850 nM | TGI [18]: 3430 nM | GI50 [19]: 1640 nM | TGI [19]: 3030 nM | GI50 [20]: 1460 nM | TGI [20]: 2860 nM | GI50 [21]: 1610 nM | TGI [21]: 3320 nM | GI50 [22]: 1630 nM | TGI [22]: 3550 nM | GI50 [23]: 2150 nM | TGI [23]: 4100 nM | GI50 [24]: 1770 nM | TGI [24]: 3830 nM | GI50 [25]: 1070 nM | TGI [25]: 2340 nM | GI50 [26]: 1400 nM | TGI [26]: 2850 nM | GI50 [27]: 1730 nM | GI50 [28]: 1710 nM | TGI [28]: 3600 nM | GI50 [29]: 1740 nM | TGI [29]: 3470 nM | GI50 [30]: 1380 nM | TGI [30]: 2770 nM | GI50 [31]: 2010 nM | TGI [31]: 3750 nM | GI50 [32]: 1680 nM | TGI [32]: 3500 nM | GI50 [33]: 1520 nM | TGI [33]: 2840 nM | GI50 [34]: 1670 nM | TGI [34]: 3230 nM | GI50 [35]: 1700 nM | TGI [35]: 3530 nM | GI50 [36]: 1680 nM | TGI [36]: 3950 nM | GI50 [37]: 1700 nM | TGI [37]: 3080 nM | GI50 [38]: 1710 nM | TGI [38]: 4980 nM | GI50 [39]: 2060 nM | TGI [39]: 4360 nM | GI50 [40]: 1770 nM | TGI [40]: 3740 nM | GI50 [41]: 3680 nM | GI50 [42]: 1810 nM | TGI [42]: 3340 nM | GI50 [43]: 2270 nM | GI50 [44]: 1980 nM | TGI [44]: 5520 nM | GI50 [45]: 1700 nM | TGI [45]: 3150 nM | GI50 [46]: 2030 nM | TGI [46]: 4420 nM | GI50 [47]: 1680 nM | TGI [47]: 3530 nM | GI50 [48]: 1620 nM | TGI [48]: 3450 nM | GI50 [49]: 1280 nM | TGI [49]: 3540 nM | GI50 [50]: 1850 nM | TGI [50]: 4130 nM | GI50 [51]: 1670 nM | TGI [51]: 3110 nM | GI50 [52]: 1360 nM | TGI [52]: 3010 nM | GI50 [53]: 1680 nM | TGI [53]: 3370 nM | GI50 [54]: 2410 nM | TGI [54]: 6610 nM | GI50 [55]: 1960 nM | TGI [55]: 4000 nM | GI50 [56]: 1690 nM | TGI [56]: 4150 nM | GI50 [57]: 1530 nM | TGI [57]: 2930 nM

SMILES: N=C(NO)NS(=O)(=O)c1cc(-c2nnc(-c3ccc(Cl)cc3)s2)c(Cl)cc1SCc1ccc2c(c1)OCO2
GI50 [12]: 2340 nM | GI50 [13]: 1860 nM | GI50 [18]: 2290 nM | GI50 [21]: 2040 nM | GI50 [25]: 1780 nM | GI50 [26]: 10700 nM | GI50 [28]: 2240 nM | GI50 [29]: 2140 nM | GI50 [30]: 2630 nM | GI50 [34]: 3550 nM | GI50 [35]: 2140 nM | GI50 [36]: 3470 nM | GI50 [37]: 1620 nM | GI50 [49]: 3720 nM | GI50 [53]: 5130 nM | GI50 [54]: 2400 nM

SMILES: N=C(NO)NS(=O)(=O)c1cc(-c2nc(-c3ccc(Cl)cc3)cs2)c(Cl)cc1SCc1ccc2c(c1)OCO2
GI50 [21]: 6460 nM | GI50 [26]: 11200 nM | GI50 [30]: 3890 nM | GI50 [35]: 7760 nM | GI50 [36]: 25100 nM | GI50 [53]: 12600 nM

The next lines start with results.

GI50 [26]: 1950 nM | GI50 [30]: 2000 nM | GI50 [53]: 2340 nM
SMILES: N=C(NO)NS(=O)(=O)c1cc(-c2nc(-c3ccccc3)cs2)c(Cl)cc1SCc1ccc2c(c1)OCO2
GI50 [21]: 1860 nM | GI50 [35]: 2140 nM | GI50 [36]: 2820 nM

GI50 [12]: 2040 nM | GI50 [13]: 1290 nM | GI50 [18]: 2000 nM | GI50 [37]: 1700 nM
SMILES: N=C(NO)NS(=O)(=O)c1cc(-c2nc(-c3ccccc3)no2)c(Cl)cc1SCc1ccc2c(c1)OCO2
GI50 [21]: 1910 nM | GI50 [25]: 1550 nM | GI50 [28]: 2190 nM | GI50 [29]: 1910 nM | GI50 [34]: 2000 nM | GI50 [35]: 1820 nM | GI50 [36]: 2570 nM | GI50 [49]: 1660 nM | GI50 [54]: 2630 nM
